Data: ChEMBL document CHEMBL4680131, “Fangchinoline derivatives induce cell cycle arrest and apoptosis in human leukemia cell lines via suppression of the PI3K/AKT and MAPK signaling pathway” (Eur J Med Chem, 2020)
Active and inactive are the calls of the source. No cut-off for these calls is given here.

Columns and labels:
HEL [1] = experiment: Cytotoxicity against human HEL cells assessed as reduction in cell viability incubated for 48 hrs by MTT assay; type: functional, cell-based
In short: (§1)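 MTT viability after 48 h exposure. Cells (1×10^4/well) were allowed 24 h at 37 °C before dosing. Leukemia lines were grown in RPMI and breast lines in high-glucose DMEM, each with 5% FBS under 5% CO2. MTT was added for 4 h, formazan dissolved in DMSO, and absorbance read at 490 nm. Triplicate wells; values averaged over at least 3 independent experiments.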

K562 = experiment: Cytotoxicity against human K562 cells assessed as reduction in cell viability incubated for 48 hrs by MTT assay; type: functional, cell-based; conditions: K562, 48 h; in short: as §1
MDA-MB-231 [2] = experiment: Cytotoxicity against human MDA-MB-231 cells assessed as reduction in cell viability incubated for 48 hrs by MTT assay; type: functional, cell-based; conditions: MDA-MB-231, 48 h; in short: as §1
MCF7 [3] = experiment: Cytotoxicity against human MCF-7 cells assessed as reduction in cell viability incubated for 48 hrs by MTT assay; type: functional, cell-based; conditions: MCF7, 48 h; in short: as §1
HEL [4] = experiment: Antiproliferative activity against human HEL cells assessed as reduction in cell viability incubated for 12 to 72 hrs by MTT assay; type: functional, cell-based; conditions: dose 0.5-2 µM, time 12-72 hrs
In short: (§2)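 HEL cells were kept in RPMI with 5% FBS at 37 °C and 5% CO2. They were seeded at 1×10^4/well and given 24 h before dosing. Exposure ran 12, 24, 36, 48 or 72 h, then MTT was added for 4 h, formazan dissolved in DMSO, and absorbance read at 490 nm. Triplicate wells, repeated at least three times.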

HEL [5] = experiment: Antiproliferative activity against human HEL cells assessed as reduction in cell viability at 0.5 to 2 uM by MTT assay; type: functional, cell-based; conditions: dose 0.5-2 µM, time 12.0 hrs, TDE = time-dependent effect; in short: as §2
HEL [6] = experiment: Induction of cell cycle arrest in human HEL cells assessed as accumulation of cells at G0/G1 phase measured after 1 hrs by flow cytometry; type: functional, cell-based
In short: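 HEL cells (2×10^5/well) were given DMSO or compound, then fixed in ice-cold 70% ethanol at 4 °C overnight and washed in PBS. Cells were stained 1 h at 37 °C in the dark with PBS containing 50 µg/mL PI and 100 µg/mL RNase. DNA content was analyzed by flow cytometry.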

HEL [7] = experiment: Induction of cell cycle arrest in human HEL cells assessed as down regulation of cMyc incubated for 1 hr by Western blot analysis; type: functional, cell-based
In short: (§3)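 HEL cells were lysed in RIPA after compound or DMSO treatment. Lysates were run on 10% SDS-PAGE, transferred to PVDF and blocked in 5% BSA for 1 h. Blots were probed overnight at 4 °C with antibodies to PARP, caspase-3, caspase-9, c-MYC or p21, then HRP secondary for 2 h, and detected by ECL. β-actin served as loading control.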

HEL [8] = experiment: Induction of cell cycle arrest in human HEL cells assessed as up regulation of p21 incubated for 1 hr by Western blot analysis; type: functional, cell-based; in short: as §3
HEL [9] = experiment: Induction of apoptosis in human HEL cells assessed as viable cells by Annexin-V/propidium iodide staining-based flow cytometric analysis (reference value: 96.62%); type: functional
HEL [10] = experiment: Induction of apoptosis in human HEL cells assessed as early apoptotic cells by Annexin-V/propidium iodide staining-based flow cytometric analysis (reference value: 2.26%); type: functional
HEL [11] = experiment: Induction of apoptosis in human HEL cells assessed as late apoptotic cells by Annexin-V/propidium iodide staining-based flow cytometric analysis (reference value: 0.76%); type: functional
HEL [12] = experiment: Induction of apoptosis in human HEL cells assessed as necrotic cells by Annexin-V/propidium iodide staining-based flow cytometric analysis (reference value: 0.34%); type: functional
HEL [13] = experiment: Induction of apoptosis in human HEL cells assessed as increase in PARP cleavage by Western blot analysis; type: functional, cell-based; in short: as §3
HEL [14] = experiment: Induction of apoptosis in human HEL cells assessed as increase in caspase 3 cleavage by Western blot analysis; type: functional, cell-based; in short: as §3
HEL [15] = experiment: Induction of apoptosis in human HEL cells assessed as increase in caspase 9 cleavage by Western blot analysis; type: functional, cell-based; in short: as §3
HEL [16] = experiment: Inhibition of Akt in human HEL cells assessed as PI3K/AKT phosphorylation at 2.5 uM after 8 hrs by Western blot analysis; type: cell-based
In short: (§4)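 HEL cells were treated with 2.5 µM for 8 h, with DMSO as control. RIPA lysates were run on 10% SDS-PAGE and transferred to PVDF. Blots were blocked in 5% BSA, incubated overnight at 4 °C with antibodies to total and phospho Akt, ERK and JNK, then HRP secondary, and detected by ECL. Bands were normalized to β-actin; means ± SD of triplicates in three independent runs; t-test.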

HEL [17] = experiment: Inhibition of ERK phosphorylation in human HEL cells at 2.5 uM after 8 hrs by Western blot analysis; type: cell-based; in short: as §4
[18] = Inhibition of AKT (unknown origin) by ELISA assay; parameters: species or system Homo sapiens
In short: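 Akt kinase activity kit run per the manufacturer's protocol. Akt source was lysate of compound-treated human leukemia HEL cells, purified on a Mono Q anion-exchange column before the kinase measurement. HEL cells were grown in RPMI with 5% FBS at 37 °C and 5% CO2. The value is reported as an IC50.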

HEL [19] = experiment: Potency index, ratio of fangchinoline IC50 to test compound IC50 for human HEL cells; type: functional
MDA-MB-231 [20] = experiment: Potency index, ratio of fangchinoline IC50 to test compound IC50 for human MDA-MB-231 cells; type: functional
MCF7 [21] = experiment: Potency index, ratio of fangchinoline IC50 to test compound IC50 for human MCF-7 cells; type: functional
HEL [22] = experiment: Potency index, ratio of vincristine IC50 to test compound IC50 for human HEL cells; type: functional
MDA-MB-231 [23] = experiment: Potency index, ratio of vincristine IC50 to test compound IC50 for human MDA-MB-231 cells; type: functional
MCF7 [24] = experiment: Potency index, ratio of vincristine IC50 to test compound IC50 for human MCF-7 cells; type: functional
HEL [25] = experiment: Induction of apoptosis in human HEL cells assessed as increase in JNK phosphorylation at 2.5 uM after 8 hrs by Western blot analysis; type: functional, cell-based; in short: as §4

COc1ccc2cc1Oc1ccc(cc1)C[C@H]1c3cc(c(OC)cc3CCN1C)Oc1c(OC(=O)C3CCCS3)c(OC)cc3c1[C@H](C2)N(C)CC3 (stereo partly specified)
IC50 (HEL [1]): 1520 nM | IC50 (K562): 1530 nM | IC50 (MDA-MB-231 [2]): 1600 nM | IC50 (MCF7 [3]): 4010 nM | Activity (HEL [4]): Dose-dependent effect | Activity (HEL [5]): Tde | Activity (HEL [6]): Active | Activity (HEL [7]): Active | Activity (HEL [8]): Active | Activity (HEL [9]): 48.12% | Activity (HEL [10]): 19.97% | Activity (HEL [11]): 27.92% | Activity (HEL [12]): 3.38% | Activity (HEL [13]): Active | Activity (HEL [14]): Active | Activity (HEL [15]): Active | inhibition (HEL [16]): Active | inhibition (HEL [17]): Active | IC50 [18]: 550 nM | Ratio IC50 (HEL [19]): 15 | Ratio IC50 (MDA-MB-231 [20]): 36 | Ratio IC50 (MCF7 [21]): 9 | Ratio IC50 (HEL [22]): 10 | Ratio IC50 (MDA-MB-231 [23]): 10 | Ratio IC50 (MCF7 [24]): 10 | Activity (HEL [25]): Active
